Experimental data gathered from unrelated publications.
Protocols differ between the studies behind these lines.
Target: Atypical kinase COQ8B, mitochondrial (COQ8B, Homo sapiens, UniProt Q96D53)
One construct used (Q96D53 1-544): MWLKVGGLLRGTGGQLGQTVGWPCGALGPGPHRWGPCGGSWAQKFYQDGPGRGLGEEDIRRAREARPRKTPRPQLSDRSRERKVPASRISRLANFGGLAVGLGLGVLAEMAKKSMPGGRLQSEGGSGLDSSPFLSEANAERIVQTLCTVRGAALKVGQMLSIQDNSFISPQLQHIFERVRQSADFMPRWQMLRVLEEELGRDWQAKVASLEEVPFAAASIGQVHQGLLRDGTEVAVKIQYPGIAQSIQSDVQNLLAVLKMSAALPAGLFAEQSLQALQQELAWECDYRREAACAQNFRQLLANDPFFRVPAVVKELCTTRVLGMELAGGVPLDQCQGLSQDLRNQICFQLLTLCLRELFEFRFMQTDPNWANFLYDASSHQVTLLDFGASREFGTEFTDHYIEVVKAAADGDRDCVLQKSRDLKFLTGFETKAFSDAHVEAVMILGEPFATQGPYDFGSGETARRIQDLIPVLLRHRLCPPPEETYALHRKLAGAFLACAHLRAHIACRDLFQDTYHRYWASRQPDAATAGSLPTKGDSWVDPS

Structure (SMILES) | assay | setting | remaining binding [%]
CN(C)c1nccc(-c2cnc3ncccn23)n1 | binding | 1 µM | 75
FC(F)(F)Oc1cccc(-c2cnc3ccc(-c4ccncc4)nn23)c1 | cell-free assay, competition with immobilised ligand | 5 µM | 85
CN(C)c1ncc(F)c(-c2cnn3ncccc23)n1 | binding | 1 µM | 73
O=C(c1ccc(Nc2ncc(Cl)c(-c3ccc(Cl)s3)n2)cc1)N1CCC(N2CCCC2)CC1 | binding, competition with immobilised ligand | 1 µM | 21
CC1CCCN1c1nccc(-c2cnn3ncccc23)n1 (stereo not shown) | binding | 1 µM | 68
COc1ncc2cc3ccccc3nc2c1C#N | cell-free assay, competition with immobilised ligand | 5 µM | 100
O=C(NCCCC1CCCCC1)c1ccc(CNC(=O)c2cnn(-c3ccccc3)c2C(F)(F)F)cc1 | cell-free assay, competition with immobilised ligand | 0.1 µM | 100
O=C(Nc1c[nH]nc1C(=O)NC1CCNCC1)c1cc(F)cc(F)c1 | binding, competition with immobilised ligand | 1 µM | 100
COc1cnc(Nc2cccc(S(N)(=O)=O)c2)nc1N1CCN(c2ccccc2)C(=O)C1 | binding, competition with immobilised ligand | 1 µM | 100
N[C@@H]1CCN(c2nccc(-c3cnn4ncccc34)n2)C1 | binding | 1 µM | 100
C[C@@H]1CN(c2cc(-c3n[nH]c4ccc(OC5(C)CC5)cc34)ncn2)C[C@H](C)O1 | cell-free assay, competition with immobilised ligand | 0.1 µM | 72
CCN1CCN(Cc2ccc(C(=O)Nc3ccc(C)c(Oc4ccc5c(c4)CC(=O)N5)c3)cc2C(F)(F)F)CC1 | binding, competition with immobilised ligand | 1 µM | 80
O=C(Nc1ccc(Oc2ccc(F)cc2)cc1)N1CCc2ncccc2[C@H]1c1ccc(F)cc1 | cell-free assay, competition with immobilised ligand | 1 µM | 92
O=C(c1ccc(Nc2nccc(-c3cc4ccccc4s3)n2)cc1)N1CCC(N2CCCC2)CC1 | binding, competition with immobilised ligand | 1 µM | 90
COCCOc1nc(-c2ccc(Cl)nc2)nc2c1CN(C(=O)c1ncn3ccccc13)CC2 | cell-free assay, competition with immobilised ligand | 0.1 µM | 100
Cc1cnn2ncc(-c3ccnc(N(C)C)n3)c2c1 | binding | 1 µM | 81
C[C@@H]1CN(c2cc(-c3nn(C)c4ccc(OC5(C)CC5)cc34)ncn2)C[C@H](C)O1 | cell-free assay, competition with immobilised ligand | 1 µM | 100
O=C(NCCCN1CCOCC1)c1ccc(Nc2ncc(Cl)c(-c3ccc(Cl)s3)n2)cc1 | binding, competition with immobilised ligand | 1 µM | 34
CNC(=O)Nc1ccc2c(c1)[C@@]1(CC2)OC(=O)N(CC(=O)N(Cc2ccc(F)cc2)[C@@H](C)C(F)(F)F)C1=O | cell-free assay, competition with immobilised ligand | 1 µM | 95
C[C@@H]1CCN(c2nccc(-c3cnn4ncccc34)n2)C1 | binding | 1 µM | 89
CCCCN(CCCC)C(=O)CN1C[C@@H](c2cc(OC)c3c(c2)OCO3)[C@H](C(=O)O)[C@H]1CC(C)(C)CCC | cell-free assay, competition with immobilised ligand | 1 µM | 80.2
c1cnn2ncc(-c3ccnc(N4CCC45COC5)n3)c2c1 | binding | 1 µM | 100
